Experimental data from ChEMBL document CHEMBL4765333, “Novel NO-releasing scopoletin derivatives induce cell death via mitochondrial apoptosis pathway and cell cycle arrest” (Eur J Med Chem, 2020).

Experiments:
[1] = system: MCF7; experiment: Antiproliferative activity against human MCF7 cells assessed as inhibition of cell growth rate at 10 uM measured after 48 hrs by MTT assay; format: functional
Summary of the method: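 MCF-7 cells in DMEM with 10% FBS exposed to a single 10 µM concentration for 48 h. Read-out by MTT (0.5 mg/ml, 4 h, DMSO dissolution, A570). Inhibition rate given versus untreated control as mean ± SD, n = 3.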

[2] = system: A549; experiment: Anticancer activity against human A549 cells assessed as inhibition of cell proliferation measured after 48 hrs by MTT assay; format: functional, cell-based; settings: A549, 48 h
Summary of the method: (§1)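 Cells seeded at ~5,000/well, grown 24 h to partial monolayer, then exposed 48 h at 37°C, 5% CO2 to 0.5, 1, 2, 4, 10 and 20 µM (DMSO ≤0.1%). MTT final 0.5 mg/ml for 4 h, formazan dissolved in DMSO, A570. Survival expressed as % of untreated control; IC50 from dose-response curves; three independent experiments.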

[3] = system: HepG2; experiment: Anticancer activity against human HepG2 cells assessed as inhibition of cell proliferation measured after 48 hrs by MTT assay; format: functional, cell-based; settings: HepG2, 48 h
Summary of the method: as §1, with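 “experiments. MDA-MB-231, MCF-7, HepG2 in DMEM; A549 and LO-2 in RPMI-1640; 10% FBS.” for “experiments.”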

[4] = system: MCF7; experiment: Anticancer activity against human MCF7 cells assessed as inhibition of cell proliferation measured after 48 hrs by MTT assay; format: functional, cell-based; settings: MCF7, 48 h
Summary of the method: as §1, with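 “experiments. MDA-MB-231, MCF-7, HepG2 in DMEM; A549 and LO-2 in RPMI-1640; 10% FBS.” for “experiments.”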

[5] = Prodrug release in human MDA-MB-231 cells assessed as increase in intracellular NO level at 25 uM measured after 2.5 hrs by total nitric oxide assay; format: ADME, cell-based; settings: mda-mb-23, 2.5 h
Summary of the method: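 MDA-MB-231 (2×10^5 cells/well) cultured 24 h, then treated 2.5 h with compound at 25 µM or DMSO. Cells harvested, lysed in nitric oxide assay buffer 1 h on ice; lysate NO quantified with a total nitric oxide assay kit. Mean ± SD, n = 3.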

[6] = system: L02; experiment: Cytotoxicity against human L02 cells assessed as reduction in cell viability measured after 48 hrs by MTT assay; format: cell-based; settings: L02, 48 h
Summary of the method: as §1, with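 “experiments. MDA-MB-231, MCF-7, HepG2 in DMEM; A549 and LO-2 in RPMI-1640; 10% FBS.” for “experiments.”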

[7] = Anticancer activity against human MDA-MB-231 cells assessed as inhibition of cell proliferation measured after 48 hrs by MTT assay; format: functional, cell-based; settings: MDA-MB-23, 48 h
Summary of the method: as §1, with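 “experiments. MDA-MB-231, MCF-7, HepG2 in DMEM; A549 and LO-2 in RPMI-1640; 10% FBS.” for “experiments.”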

[8] = Anticancer activity against human MDA-MB-231 cells assessed as inhibition of cell proliferation measured after 48 hrs in presence of 3-amino-7-hydroxy-6-methoxy-2H-chromen-2-one by MTT assay; format: functional, cell-based; settings: MDA-MB-23, 48 h
Summary of the method: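 MDA-MB-231 cells in DMEM with 10% FBS, ~5,000 cells/well, 24 h attachment, then compound for 48 h at 37°C, 5% CO2. MTT 0.5 mg/ml final for 4 h, DMSO solubilization, absorbance 570 nm; inhibition relative to untreated cells; experiments done three times.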

[9] = Prodrug release in human MDA-MB-231 cells assessed as increase in intracellular NO level at 10 uM measured after 2.5 hrs by DAF-FM DA reagent based scanning electron microscopy; format: ADME, cell-based; settings: mda-mb-231, 2.5 h, in the assay text read “laser scanning confocal microscopy” for “scanning electron microscopy”
Summary of the method: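 After 24 h growth at 5×10^4 cells/well, MDA-MB-231 cells loaded with DAF-FM DA (5 µM) 30 min at 37°C, 5% CO2, PBS-washed, then incubated 2.5 h with compound at 1 or 10 µM (scopoletin at 10 µM). NO fluorescence imaged by laser scanning confocal microscopy.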

Structure (SMILES) | IC50 [2] [µM] | IC50 [3] [µM] | IC50 [4] [µM] | Drug metabolism [5] | Drug metabolism [9] | inhibition at 10 µM [1] [%] | IC50 [6] [µM] | IC50 [7] [µM] | IC50 [8] [µM]
COc1cc2cc(NC(C)=O)c(=O)oc2cc1OCCCCCCOc1no[n+]([O-])c1S(=O)(=O)c1ccccc1 | 15 | 6.59 | 11.3 | Metabolite_Detected | – | 48.6 | 17.3 | 7.89 | –
COc1cccc2c1C(=O)c1c(O)c3c(c(O)c1C2=O)C[C@@](O)(C(=O)CO)C[C@@H]3O[C@H]1C[C@H](N)[C@H](O)[C@H](C)O1 [DOXORUBICIN] | – | 0.62 | 0.6 | – | – | – | 0.59 | 0.55 | –
O=S(=O)(c1ccccc1)c1c(OCCCO)no[n+]1[O-] | – | – | – | – | – | – | – | 7.25 | 6.36
COc1cc2ccc(=O)oc2cc1OCCCCCOc1no[n+]([O-])c1S(=O)(=O)c1ccccc1 | 10.6 | 3.42 | 3.85 | Metabolite_Detected | – | 87.1 | 8.86 | 3.17 | –
COc1cc2ccc(=O)oc2cc1OCCOc1no[n+]([O-])c1S(=O)(=O)c1ccccc1 | 7.24 | 3.61 | 3.54 | Metabolite_Detected | – | 89.2 | 10.9 | 2.86 | –
COc1cc2cc(NC(C)=O)c(=O)oc2cc1O | – | – | – | – | – | 5.21 | – | – | –
COc1cc2ccc(=O)oc2cc1OCCCOc1no[n+]([O-])c1S(=O)(=O)c1ccccc1 | 5.45 | 2.9 | 2.27 | – | – | 88.6 | 7.82 | 1.85 | –
COc1cc2ccc(=O)oc2cc1O [SCOPOLETIN] | > 25 | > 25 | > 25 | – | Metabolite_Notdetected | 7.95 | > 25 | > 25 | –
COc1cc2ccc(=O)oc2cc1OCCCCOc1no[n+]([O-])c1S(=O)(=O)c1ccccc1 | 6.14 | 3.25 | 3.04 | Metabolite_Detected | – | 84.4 | 9.33 | 2.79 | –
COc1cc2cc(N)c(=O)oc2cc1O | – | – | – | – | – | 7.13 | – | > 25 | –
COc1cc2cc(N)c(=O)oc2cc1OCCCCCOc1no[n+]([O-])c1S(=O)(=O)c1ccccc1 | 6.88 | 3.46 | 2.62 | Metabolite_Detected | – | 88.8 | 12.2 | 2.4 | –

Continued by falling IC50 [2], values first:

IC50 [2] [µM] | IC50 [3] [µM] | IC50 [4] [µM] | Drug metabolism [5] | Drug metabolism [9] | Structure (SMILES) | inhibition at 10 µM [1] [%] | IC50 [6] [µM] | IC50 [7] [µM] | IC50 [8] [µM]
11.4 | 5.42 | 6.27 | Metabolite_Detected | – | COc1cc2cc(NC(C)=O)c(=O)oc2cc1OCCCCCOc1no[n+]([O-])c1S(=O)(=O)c1ccccc1 | 73.6 | 13.8 | 4.34 | –
9.81 | 2.82 | 2.4 | Metabolite_Detected | – | COc1cc2cc(NC(C)=O)c(=O)oc2cc1OCCCOc1no[n+]([O-])c1S(=O)(=O)c1ccccc1 | 88.5 | 8.36 | 3.81 | –
9.43 | 3.79 | 4.48 | Metabolite_Detected | – | COc1cc2ccc(=O)oc2cc1OCCCCCCOc1no[n+]([O-])c1S(=O)(=O)c1ccccc1 | 84.8 | 12.4 | 3.35 | –
8.79 | 4.83 | 6.89 | Metabolite_Detected | – | COc1cc2cc(NC(C)=O)c(=O)oc2cc1OCCOc1no[n+]([O-])c1S(=O)(=O)c1ccccc1 | 83.7 | 10.2 | 4.99 | –
8.06 | 3.06 | 3.14 | Metabolite_Detected | – | COc1cc2cc(N)c(=O)oc2cc1OCCCCCCOc1no[n+]([O-])c1S(=O)(=O)c1ccccc1 | 84.4 | 10.3 | 2.93 | –
7.19 | 3.29 | 3.44 | Metabolite_Detected | – | COc1cc2cc(NC(C)=O)c(=O)oc2cc1OCCCCOc1no[n+]([O-])c1S(=O)(=O)c1ccccc1 | 80.4 | 9.19 | 3.15 | –
5.91 | 3.06 | 2.77 | Metabolite_Detected | – | COc1cc2cc(N)c(=O)oc2cc1OCCOc1no[n+]([O-])c1S(=O)(=O)c1ccccc1 | 88.5 | 9.82 | 2.46 | –
5.03 | 2.64 | 2.28 | Metabolite_Detected | – | COc1cc2cc(N)c(=O)oc2cc1OCCCCOc1no[n+]([O-])c1S(=O)(=O)c1ccccc1 | 89 | 8.63 | 1.93 | –
